Like-named read-outs stand apart in the source and are kept apart here.
Key:
LSCe cells [1] = assay: LSCe cell co-culture cobblestone area; assay type: cell-based, mouse; settings: for selective inhibition of LSCe cells relative to normal HSPCs: co-culture; for EC50: read-out: EC50 for LSCe cells in co-culture (cobblestone area formation), MLL-AF9 LSCe cells in co-culture with stroma; for validated hit from the screen: inhibits LSCe cells relative to normal HSPCs, no significant stromal toxicity
[2] = tested on: human AML cell lines (U937, THP-1, NOMO-1, SKM-1, NB4, and OCI-AML3); assay: Human AML cell line viability screen; assay type: cell-based; settings: for EC50: Homo sapiens
LSCe cells [3] = assay: Mevalonate rescue of lovastatin treatment in LSCe/OP9 co-culture; assay type: cell-based, mouse; settings: 2 mM mevalonate, 1 μM lovastatin, OP9 stroma
In short: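 GFP⁺ OP9 stroma (13,500 per well) was plated on gelatin-coated 96-well plates. After 24 h, 2,000 sorted mouse LSCe cells were added. About 24 h later, 2 mM mevalonolactone and/or 1 μM lovastatin were added together, at constant DMSO (0.2% final). After 3 days, medium was fully changed and reagents were re-added.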

AML = settings: phase 1 clinical trial in AML; cited from earlier work
FLT3-mutated AML = settings: cited from earlier work
[4] = tested on: LSCe cells on pretreated OP9 stroma; assay: Stromal pretreatment screen; assay type: cell-based, mouse
[5] = tested on: dsRed+ LSCe cells and GFP+ HSPCs; assay: BMSC stromal pretreatment with admixed LSCe cells and HSPCs; assay type: cell-based, mouse; settings: bone marrow stromal cells pretreated for 3 days
In short: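 Wild-type C57BL/6 BMSC monolayers (384-well) treated with test compound for 3 days at 33°C/5% CO₂, then rinsed twice with PBS. 1200 GFP⁺ HSPCs (UbiquitinC-GFP mice) and 1200 dsRed⁺ LSCe cells plated together onto them. 5 days later, wells imaged at 10x in dsRed and GFP channels; total cell area per channel per well quantified. Mean ± SEM of quadruplicates.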

LSCe cells [6] = assay: Gene-expression profiling of LSCe cells with GSEA; assay type: cell-based, mouse; settings: 5 μM, 6 hours, in suspension
In short: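 250,000 LSCe cells per sample exposed to test compound or DMSO (n = 5 and 2, respectively) for 6 h in suspension in IMDM, 10% FBS, 1% Pen-Strep. RNA extracted, amplified, and hybridized to Illumina MouseRef-8 v2.0 Expression BeadChips.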

[7] = tested on: patient-derived, primary human leukemia cells; assay: Human CAFC assay, patient-derived leukemia cells on MS-5 stroma; assay type: cell-based; settings: lovastatin: treated 6 days, assessed at 5 weeks (2 weeks for FLT3-ITD)
In short: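 CD34-enriched cells from bone marrow/peripheral blood of AML patients (presentation or relapse) seeded on MS-5 mouse stroma (20,000/well, 96-well, plated 1 day earlier, 37°C/5% CO₂). Seeding density set for one cobblestone per control well at 5 weeks. Medium: α-MEM, 12.5% FCS, 12.5% horse serum, monothioglycerol, 1 µM hydrocortisone, 20 ng/ml human IL-3. Test compound added next day (0.2% DMSO final) for 6 days, then rinsed and refed; half media change at 3 weeks. Score: fraction of replicate wells with ≥6 tightly packed cells beneath stroma.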

normal HSPCs = assay: HSPC co-culture on primary bone marrow stromal cells; assay type: cell-based, mouse
In short: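 Normal mouse HSPCs (400 per well) were plated in 384-well format on primary CD105⁺ bone-marrow stromal cells and held at 33°C/5% CO₂. The stroma was isolated from GFP-transgenic or wild-type C57BL/6 mice by anti-CD105 magnetic-bead selection and grown 2–3 days at 33°C before use. Test compound was run at 8–12 concentrations in duplicate, with a cytotoxic control at 22 μM.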

[8] = tested on: OP9 or BMSC stromal cells; assay: Stromal toxicity screen; assay type: cell-based, mouse; settings: stroma pretreatment
In short: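 OP9 (6,750/well) or primary BMSC (2,000/well) stromal cells plated in 384-well plates. After 24 h, test compound added at 8 concentrations; incubated 72 h at 37°C/5% CO₂. Viability read by CellTiter-Glo ATP luminescence. Toxicity called when mean signal fell 3 SD (BMSC) or 5 SD (OP9) below DMSO control at concentrations below 20 μM.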

MOZ-TIF2 LSCe cells = assay: MOZ-TIF2 LSCe cell co-culture with BMSCs; assay type: cell-based; settings: Mus musculus, BMSC, read-out: EC50, MOZ-TIF2 LSCe cells in co-culture
murine AML cell lines = assay: Murine myeloid cell line viability; assay type: cell-based; settings: Mus musculus, 72 h, read-out: EC50 against murine AML cell lines
[9] = tested on: normal HSPC (CD34+ cells from umbilical cord blood); assay: Human CAFC assay, normal CD34+ cord blood cells on MS-5 stroma; assay type: cell-based; settings: treated 6 days, assessed at 5 weeks
[10] = tested on: dsRed+ LSCe cells and GFP+ HSPCs; assay: Admixed LSCe cells and HSPCs co-cultured with primary BMSCs, direct treatment; assay type: cell-based, mouse; settings: 200 nM lovastatin, assessed 5 days later
In short: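 Primary BMSC monolayers from C57BL/6 mice plated in 384-well format. 3 days later, 800 dsRed⁺ LSCe cells and 1600 GFP⁺ HSPCs (UbiquitinC-GFP mice) added. Test compound or DMSO added 24 h later and incubated 5 days. Wells imaged in dsRed and GFP channels at 10x; total cell area per well quantified for each channel. Mean ± SEM of quadruplicates, two independent experiments.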

LSCe cells [11] = assay: Limiting dilution syngeneic transplantation of ex vivo treated LSCe co-cultures; set-up: species or system mouse; settings: 500 to 10,000 LSCe cells, 24-hour ex vivo exposure to 5 μM lovastatin in co-culture with BMSCs
LSCe cells and HSPCs = settings: mixed cultures exposed ex vivo 48 hours to 5 μM lovastatin; relative to DMSO

In the case of COCc1c(C(C)C)nc(C(C)C)c(/C=C/[C@@H](O)C[C@@H](O)CC(=O)O)c1-c1ccc(F)cc1 [cerivastatin], the “selective inhibition of LSCe cells relative to normal HSPCs” value (LSCe cells [1]) is reported as “selectively inhibited LSCe cells relative to normal HSPCs”.
For CCCCc1ccc2[nH]c(NC(=O)OC)nc2c1 [parbendazole], the EC50 ([2]; read-out: EC50, AML cell line viability) was < 625 nM.
With CC(C)c1c(C(=O)Nc2ccccc2)c(-c2ccccc2)c(-c2ccc(F)cc2)n1CC[C@@H](O)C[C@@H](O)CC(=O)O [atorvastatin] the “selective inhibition of LSCe cells relative to normal HSPCs” value (LSCe cells [1]) was “selectively inhibited LSCe cells relative to normal HSPCs”.
With CC(O)(CCO)CC(=O)O (centres unmarked) [mevalonate] the “rescue of the anti-leukemia effects of lovastatin” value (LSCe cells [3]) was “fully rescued”.
In the case of CC[C@H](C)C(=O)O[C@H]1C[C@H](O)C=C2C=C[C@H](C)[C@H](CC[C@@H](O)C[C@@H](O)CC(=O)O)[C@H]21 [pravastatin], the “scoring in LSCe co-culture assay” value (LSCe cells [1]) is listed as “did not score”, the “anti-leukemia effect in patients” value (AML) is listed as “preliminary evidence of an anti-leukemia effect” and the “scoring in model of FLT3-mutated AML” value (FLT3-mutated AML) is listed as “did not score”.
With Cc1c(C)c2c(c(C)c1O)CCC(C)(COc1ccc(CC3SC(=O)NC3=O)cc1)O2 (centres unmarked) [troglitazone] the “sensitivity of AML cell lines” value ([2]; concentrations as high as 35 μM) was “none of the AML cell lines tested was sensitive” and the “change in stromal morphology” value [4] was “dose-dependent adipocytic change in the stroma”.
In the case of CC1(C)C(C(=O)Nc2ccc(S(=O)(=O)c3ccc(NC(=O)C4C(C)(C)C4(C)C)cc3)cc2)C1(C)C [BRD7116], the EC50 (LSCe cells [1]) is reported as 200 nM, the “relative inhibition of LSCe cells and HSPCs on pretreated stroma” value [5] is reported as “preferentially inhibited the LSCe cells compared to HSPCs” and the “inhibition of AML cell lines” value ([2]; at 20 μM) is reported as ~ 50%. For the same molecule, the “transcriptional changes (GSEA)” value (LSCe cells [6]) was “induced transcriptional changes consistent with myeloid differentiation”, the “activity against patient-derived primary human leukemia cells (cobblestone area formation)” value [7] was “showed activity” and the “activity against normal HSPCs” value (normal HSPCs; co-cultured on primary BMSC stroma) was “limited activity”. The “change in stromal morphology” value [4] was “not accompanied by an obvious change in stromal morphology” and the “stromal cell viability (CellTiter-Glo)” value [8] was “without evidence of altered stromal cell viability”.
With CC(C)n1c(/C=C/C(O)CC(O)CC(=O)O)c(-c2ccc(F)cc2)c2ccccc21 (centres unmarked) [fluvastatin] the “selective inhibition of LSCe cells relative to normal HSPCs” value (LSCe cells [1]) was “selectively inhibited LSCe cells relative to normal HSPCs”.
For CC1=C(O)C(=O)C=C2C1=CC=C1[C@@]2(C)CC[C@@]2(C)[C@@H]3C[C@](C)(C(=O)O)CC[C@]3(C)CC[C@]12C [celastrol], the “validated hit from the screen” value (LSCe cells [1]) was “among the 155 validated hits”.
In the case of CCC(C)(C)C(=O)O[C@H]1C[C@@H](C)C=C2C=C[C@H](C)[C@H](CC[C@@H]3C[C@@H](O)CC(=O)O3)[C@H]21 [simvastatin], the “selective inhibition of LSCe cells relative to normal HSPCs” value (LSCe cells [1]) is reported as “selectively inhibited LSCe cells relative to normal HSPCs”.
In the case of CC(C)c1nc(N(C)S(C)(=O)=O)nc(-c2ccc(F)cc2)c1/C=C/[C@@H](O)C[C@@H](O)CC(=O)O [rosuvastatin], the “selective inhibition of LSCe cells relative to normal HSPCs” value (LSCe cells [1]) is reported as “selectively inhibited LSCe cells relative to normal HSPCs”.
For C=C1C(=O)O[C@H]2[C@H]1CC/C(C)=C/CC[C@@]1(C)O[C@@H]21 [parthenolide], the “validated hit from the screen” value (LSCe cells [1]) was “among the 155 validated hits”.
For CC[C@H](C)C(=O)O[C@H]1C[C@@H](C)C=C2C=C[C@H](C)[C@H](CC[C@@H]3C[C@@H](O)CC(=O)O3)[C@H]21 [lovastatin], the EC50 (LSCe cells [1]) was ~200 nM, the EC50 (MOZ-TIF2 LSCe cells) was < 250 nM and the EC50 (murine AML cell lines) was > 2000 nM. For the same molecule, the “inhibition of normal HSPC cobblestone area formation” value [9] was “no inhibition”, the EC50 ([2]; read-out: EC50 against human AML cell lines) was > 2000 nM and the “relative inhibition of admixed LSCe cells and HSPCs” value [10] was “selectively inhibited the dsRed^+ leukemia cells while sparing the GFP^+ HSPCs”. For the same molecule, the “activity against patient-derived primary human leukemia cells (cobblestone area formation)” value [7] was “inhibited cobblestone area formation for all 6 patient-derived AML samples”, the “toxicity to normal HSPCs” value (normal HSPCs; concentrations as high as 20 μM, co-culture with BMSCs) was “no apparent toxicity” and the “leukemia development after transplantation” value (LSCe cells [11]) was “only one animal in the lovastatin group developed leukemia by 11.5 weeks”. For the same molecule, the “survival of transplanted mice” value (LSCe cells and HSPCs) was “survived substantially longer”.
